Assay results: ChEMBL document CHEMBL3397016, “SAR-studies of γ-secretase modulators with PPARγ-agonistic and 5-lipoxygenase-inhibitory activity for Alzheimer's disease” (Bioorg Med Chem Lett, 2015)
Activity calls are given as the source filed them. The calls are words filed in the database; no cut-off is given here.

Key:
[1] = target: T1, Peroxisome proliferator-activated receptor gamma (Homo sapiens) (UniProt P37231); assay: Activation of human PPARgamma ligand binding domain expressed in COS7 cells at 6 uM by dual luciferase reporter gene assay; type: cell-based; details: COS-7
T1 sequence (whole entry): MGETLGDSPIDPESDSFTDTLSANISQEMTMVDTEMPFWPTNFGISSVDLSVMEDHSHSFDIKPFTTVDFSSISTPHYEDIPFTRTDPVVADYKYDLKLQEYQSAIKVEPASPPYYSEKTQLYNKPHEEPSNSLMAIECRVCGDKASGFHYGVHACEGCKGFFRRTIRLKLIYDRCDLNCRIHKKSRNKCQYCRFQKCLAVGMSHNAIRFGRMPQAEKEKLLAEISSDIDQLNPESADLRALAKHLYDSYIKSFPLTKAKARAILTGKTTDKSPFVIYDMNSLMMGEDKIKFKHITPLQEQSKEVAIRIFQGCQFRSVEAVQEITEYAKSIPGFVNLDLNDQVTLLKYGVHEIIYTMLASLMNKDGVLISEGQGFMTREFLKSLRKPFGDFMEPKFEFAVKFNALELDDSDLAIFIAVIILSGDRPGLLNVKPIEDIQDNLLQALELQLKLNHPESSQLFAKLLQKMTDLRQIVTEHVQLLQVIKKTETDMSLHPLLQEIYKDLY

Presenilin-1 [2] = target: T2, Presenilin-1 (Homo sapiens, UniProt P49768); assay: Inhibition of wild-type human presenilin-1 stably overexpressed in CHO cells co-expressing wild-type human amyloid precursor protein assessed as inhibition of amyloid beta 42 formation after 24 hrs by ELISA; type: cell-based
[3] = target: T3, Prostaglandin G/H synthase 1 (Ovis aries) (UniProt P05979); assay: Inhibition of ovine COX1-mediated 12-HHT formation assessed as remaining activity at 10 uM preincubated for 5 mins before arachidonic acid addition by HPLC analysis
T3 sequence (whole entry): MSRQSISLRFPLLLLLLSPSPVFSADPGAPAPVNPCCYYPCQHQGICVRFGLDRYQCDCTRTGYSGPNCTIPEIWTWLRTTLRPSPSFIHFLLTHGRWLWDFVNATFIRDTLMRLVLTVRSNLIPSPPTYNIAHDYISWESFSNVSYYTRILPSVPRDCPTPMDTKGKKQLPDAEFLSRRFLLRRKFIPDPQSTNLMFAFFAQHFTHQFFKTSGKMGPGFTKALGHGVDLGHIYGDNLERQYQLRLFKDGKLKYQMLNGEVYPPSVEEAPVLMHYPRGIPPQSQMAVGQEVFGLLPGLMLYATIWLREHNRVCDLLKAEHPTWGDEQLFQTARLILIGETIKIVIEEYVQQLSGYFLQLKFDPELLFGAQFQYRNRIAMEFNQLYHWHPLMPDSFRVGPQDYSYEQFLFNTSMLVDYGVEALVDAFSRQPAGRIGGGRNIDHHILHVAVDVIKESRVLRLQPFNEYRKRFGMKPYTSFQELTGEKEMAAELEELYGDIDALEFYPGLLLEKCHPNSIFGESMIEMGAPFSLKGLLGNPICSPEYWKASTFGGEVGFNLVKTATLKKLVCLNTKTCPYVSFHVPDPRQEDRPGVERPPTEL
Summary of the method: (§1)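 Cell-free enzyme assays. Data given either as IC50 or as remaining enzyme activity at 10 µM test concentration.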

Presenilin-1 [4] = target: T2, Presenilin-1; assay: Activation of wild-type human presenilin-1 stably overexpressed in CHO cells co-expressing wild-type human amyloid precursor protein assessed as amyloid beta 38 formation after 24 hrs by ELISA; type: cell-based
Prostaglandin E synthase = target: T4, Prostaglandin E synthase (Homo sapiens, UniProt O14684); assay: Inhibition of mPGES-1-mediated PGE2 formation in interleukin-1beta-stimulated human A549 microsomal membranes preincubated for 15 mins before PGH2 addition by RP-HPLC analysis
T4 sequence (O14684 whole entry): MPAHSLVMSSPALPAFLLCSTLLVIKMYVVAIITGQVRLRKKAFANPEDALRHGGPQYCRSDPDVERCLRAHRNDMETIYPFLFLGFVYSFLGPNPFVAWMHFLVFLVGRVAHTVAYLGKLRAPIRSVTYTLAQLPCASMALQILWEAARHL

[5] = target: T5, Prostaglandin G/H synthase 2 (Homo sapiens, UniProt P35354); assay: Inhibition of human recombinant COX2-mediated 12-HHT formation preincubated for 5 mins before arachidonic acid addition by HPLC analysis; summary of the method: as §1
T5 sequence (P35354 whole entry): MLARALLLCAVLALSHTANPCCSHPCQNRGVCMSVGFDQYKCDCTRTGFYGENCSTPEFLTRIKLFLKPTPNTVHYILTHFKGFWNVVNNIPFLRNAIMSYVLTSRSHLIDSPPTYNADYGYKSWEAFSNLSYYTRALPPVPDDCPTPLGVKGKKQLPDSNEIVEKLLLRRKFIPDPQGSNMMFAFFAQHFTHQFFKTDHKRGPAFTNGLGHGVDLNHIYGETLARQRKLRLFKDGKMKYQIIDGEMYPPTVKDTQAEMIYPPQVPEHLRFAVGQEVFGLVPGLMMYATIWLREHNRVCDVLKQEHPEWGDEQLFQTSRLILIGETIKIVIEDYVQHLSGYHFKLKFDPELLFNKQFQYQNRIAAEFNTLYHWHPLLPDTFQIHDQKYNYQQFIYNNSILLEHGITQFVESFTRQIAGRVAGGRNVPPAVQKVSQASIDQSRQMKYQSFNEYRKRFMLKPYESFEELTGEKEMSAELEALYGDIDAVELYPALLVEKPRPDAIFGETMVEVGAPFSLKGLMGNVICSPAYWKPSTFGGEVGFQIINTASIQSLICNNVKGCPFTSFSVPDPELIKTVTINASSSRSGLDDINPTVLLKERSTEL

[6] = target: T6, Polyunsaturated fatty acid 5-lipoxygenase (Homo sapiens, UniProt P09917); assay: Inhibition of 5-LO in human PMNL assessed as reduction in 5-LO product formation pre-incubated for 15 mins before addition of arachidonic acid substrate by HPLC analysis; details: read-out: IC50
T6 sequence (P09917 whole entry): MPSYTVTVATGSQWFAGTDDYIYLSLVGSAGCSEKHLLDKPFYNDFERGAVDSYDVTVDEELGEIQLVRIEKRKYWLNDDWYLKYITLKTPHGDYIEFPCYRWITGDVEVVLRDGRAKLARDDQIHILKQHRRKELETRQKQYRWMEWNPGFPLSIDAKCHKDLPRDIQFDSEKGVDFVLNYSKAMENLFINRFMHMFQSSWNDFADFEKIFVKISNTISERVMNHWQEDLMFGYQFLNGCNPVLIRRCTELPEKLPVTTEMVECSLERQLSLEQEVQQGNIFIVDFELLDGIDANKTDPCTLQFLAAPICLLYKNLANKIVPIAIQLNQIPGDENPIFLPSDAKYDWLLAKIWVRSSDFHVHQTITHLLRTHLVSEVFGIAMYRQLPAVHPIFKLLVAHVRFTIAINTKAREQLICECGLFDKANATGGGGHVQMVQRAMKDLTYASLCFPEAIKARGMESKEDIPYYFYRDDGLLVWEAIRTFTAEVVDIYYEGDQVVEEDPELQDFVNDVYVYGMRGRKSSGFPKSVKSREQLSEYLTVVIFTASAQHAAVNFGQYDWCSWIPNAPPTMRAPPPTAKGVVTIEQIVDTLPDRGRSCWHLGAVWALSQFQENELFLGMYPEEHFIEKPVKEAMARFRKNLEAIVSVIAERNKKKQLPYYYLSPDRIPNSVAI

[7] = target: T1, Peroxisome proliferator-activated receptor gamma (Homo sapiens); assay: Activation of human PPARgamma ligand binding domain expressed in COS7 cells at 3 uM by dual luciferase reporter gene assay; type: cell-based; details: COS-7
[8] = target: T7, Prostaglandin G/H synthase 1 (Ovis aries, UniProt P05979); assay: Inhibition of ovine COX1-mediated 12-HHT formation preincubated for 5 mins before arachidonic acid addition by HPLC analysis; summary of the method: as §1
T7 sequence (P05979 whole entry): T3 sequence (whole entry)

[9] = target: T8, Prostaglandin G/H synthase 2 (Homo sapiens) (UniProt P35354); assay: Inhibition of human recombinant COX2-mediated 12-HHT formation assessed as remaining activity at 10 uM preincubated for 5 mins before arachidonic acid addition by HPLC analysis; summary of the method: as §1
T8 sequence (whole entry): T5 sequence (P35354 whole entry)

[10] = Cytotoxicity against human Jurkat cells assessed as reduction in cell viability up to 30 uM after 24 to 48 hrs by MTT assay; type: cell-based; details: read-out: INH
[11] = target: NOTCH-1 signaling (Neurogenic locus notch homolog protein 1) (Homo sapiens, UniProt P46531); assay: Inhibition of NOTCH-1 signaling (unknown origin) expressed in CHO cells at 0.5 uM after 24 hrs by dual luciferase reporter gene assay; type: cell-based; details: CHO cells expressing NOTCH-1
Chain of NOTCH-1 signaling (Neurogenic locus notch homolog protein 1) (P46531 whole entry): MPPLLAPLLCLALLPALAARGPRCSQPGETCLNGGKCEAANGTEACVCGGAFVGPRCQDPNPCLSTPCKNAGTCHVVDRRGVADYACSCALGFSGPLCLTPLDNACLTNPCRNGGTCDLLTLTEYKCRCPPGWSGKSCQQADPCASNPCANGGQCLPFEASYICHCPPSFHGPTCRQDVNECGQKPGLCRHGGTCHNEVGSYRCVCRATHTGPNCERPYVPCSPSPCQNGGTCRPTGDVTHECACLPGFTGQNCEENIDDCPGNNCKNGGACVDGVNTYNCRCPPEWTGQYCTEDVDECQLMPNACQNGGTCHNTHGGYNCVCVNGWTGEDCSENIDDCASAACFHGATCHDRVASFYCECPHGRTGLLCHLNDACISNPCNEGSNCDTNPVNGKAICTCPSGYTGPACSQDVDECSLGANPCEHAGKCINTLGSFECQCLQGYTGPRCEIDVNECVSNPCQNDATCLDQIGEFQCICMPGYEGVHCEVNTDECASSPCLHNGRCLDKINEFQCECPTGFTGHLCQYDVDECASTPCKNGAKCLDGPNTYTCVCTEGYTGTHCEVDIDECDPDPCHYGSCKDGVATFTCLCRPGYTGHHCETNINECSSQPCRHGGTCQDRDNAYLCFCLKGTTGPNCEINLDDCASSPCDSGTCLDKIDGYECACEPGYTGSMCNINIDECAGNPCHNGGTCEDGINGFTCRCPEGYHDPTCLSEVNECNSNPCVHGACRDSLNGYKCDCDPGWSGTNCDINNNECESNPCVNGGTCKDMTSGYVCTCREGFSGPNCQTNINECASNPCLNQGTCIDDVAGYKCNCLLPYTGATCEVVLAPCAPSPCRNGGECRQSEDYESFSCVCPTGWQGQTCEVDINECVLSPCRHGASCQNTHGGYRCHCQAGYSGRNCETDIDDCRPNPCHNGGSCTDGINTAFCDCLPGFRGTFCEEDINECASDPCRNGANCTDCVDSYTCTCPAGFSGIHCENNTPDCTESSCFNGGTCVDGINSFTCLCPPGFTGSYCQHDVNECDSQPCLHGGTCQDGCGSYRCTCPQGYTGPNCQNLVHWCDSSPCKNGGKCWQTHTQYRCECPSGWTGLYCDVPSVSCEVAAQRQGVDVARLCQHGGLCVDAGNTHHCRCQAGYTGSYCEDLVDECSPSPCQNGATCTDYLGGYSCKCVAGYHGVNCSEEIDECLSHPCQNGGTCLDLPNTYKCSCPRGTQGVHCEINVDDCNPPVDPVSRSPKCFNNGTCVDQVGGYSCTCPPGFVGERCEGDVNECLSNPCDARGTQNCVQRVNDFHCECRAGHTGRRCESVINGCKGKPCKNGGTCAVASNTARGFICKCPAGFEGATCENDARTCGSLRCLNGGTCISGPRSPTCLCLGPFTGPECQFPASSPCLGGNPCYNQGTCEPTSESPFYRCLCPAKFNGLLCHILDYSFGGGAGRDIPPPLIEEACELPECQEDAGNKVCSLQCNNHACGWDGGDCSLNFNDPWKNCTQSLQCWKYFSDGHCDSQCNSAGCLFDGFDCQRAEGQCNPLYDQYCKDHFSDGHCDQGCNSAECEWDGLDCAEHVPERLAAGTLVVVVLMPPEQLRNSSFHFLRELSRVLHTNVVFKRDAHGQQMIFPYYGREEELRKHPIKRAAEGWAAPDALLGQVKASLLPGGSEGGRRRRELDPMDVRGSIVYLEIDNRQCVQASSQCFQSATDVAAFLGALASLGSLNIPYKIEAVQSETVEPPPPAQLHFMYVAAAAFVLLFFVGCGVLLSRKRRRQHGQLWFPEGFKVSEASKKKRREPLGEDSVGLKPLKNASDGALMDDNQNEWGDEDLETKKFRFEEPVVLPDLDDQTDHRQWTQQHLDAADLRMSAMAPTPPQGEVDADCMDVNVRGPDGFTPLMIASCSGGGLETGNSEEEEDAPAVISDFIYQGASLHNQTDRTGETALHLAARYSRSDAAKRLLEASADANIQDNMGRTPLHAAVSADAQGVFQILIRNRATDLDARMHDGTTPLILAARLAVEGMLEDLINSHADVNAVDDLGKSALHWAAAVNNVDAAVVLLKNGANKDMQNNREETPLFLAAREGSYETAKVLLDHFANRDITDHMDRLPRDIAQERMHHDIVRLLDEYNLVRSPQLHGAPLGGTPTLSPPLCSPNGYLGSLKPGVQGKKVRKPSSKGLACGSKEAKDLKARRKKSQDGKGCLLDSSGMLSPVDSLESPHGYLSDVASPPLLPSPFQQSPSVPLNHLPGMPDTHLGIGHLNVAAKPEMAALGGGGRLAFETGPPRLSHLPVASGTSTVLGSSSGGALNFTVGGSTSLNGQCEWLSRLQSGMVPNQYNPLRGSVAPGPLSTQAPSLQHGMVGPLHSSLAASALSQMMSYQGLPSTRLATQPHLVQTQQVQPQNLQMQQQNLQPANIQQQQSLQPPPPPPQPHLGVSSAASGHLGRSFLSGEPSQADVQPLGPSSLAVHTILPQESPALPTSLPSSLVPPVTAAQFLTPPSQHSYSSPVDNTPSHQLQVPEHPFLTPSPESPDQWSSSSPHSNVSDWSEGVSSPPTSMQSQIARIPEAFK
Summary of the method: (§2)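 Dual luciferase Notch reporter read-out in CHO cells. Test compounds were run at 5–50 µM. The γ-secretase inhibitor LY-411575 was run at 0.5 µM as the reference treatment.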

[12] = target: Neurogenic locus notch homolog protein 1 (Homo sapiens, UniProt P46531); assay: Inhibition of NOTCH-1 signaling (unknown origin) expressed in CHO cells at 5 to 50 uM after 24 hrs by dual luciferase reporter gene assay; type: cell-based; summary of the method: as §2
Chain of Neurogenic locus notch homolog protein 1 (P46531 whole entry, the tested form may be a part): as the sequence (P46531 whole entry) above

[13] = target: T1, Peroxisome proliferator-activated receptor gamma (Homo sapiens); assay: Activation of human PPARgamma ligand binding domain expressed in COS7 cells at 10 uM by dual luciferase reporter gene assay; type: cell-based; details: COS-7
[14] = Cytotoxicity against CHO cells assessed as cell viability up to 30 uM after 24 hrs by alamar blue assay; type: cell-based, Cricetulus griseus; details: chinese hamster, read-out: Activity
[15] = target: T9, Peroxisome proliferator-activated receptor gamma (Homo sapiens, UniProt P37231); assay: Activation of human PPARgamma ligand binding domain expressed in COS7 cells by dual luciferase reporter gene assay; type: cell-based, COS-7
T9 sequence (P37231 whole entry): T1 sequence (whole entry)

[16] = target: T1, Peroxisome proliferator-activated receptor gamma (Homo sapiens); assay: Activation of human PPARgamma ligand binding domain expressed in COS7 cells by dual luciferase reporter gene assay relative to 1 uM pioglitazone; type: cell-based; details: COS-7
Gamma-secretase = assay: Inhibition of CHAPSO-solubilized gamma-secretase isolated from human SH-SY5Y P2 cell membranes assessed as reduction in Abeta(1 to 42) peptide generation from recombinant C100Flag substrate by electrochemiluminescence assay

Activity [1] [%]	IC50 (Presenilin-1 [2]) [nM]	Activity [3] [%]	EC50 (Presenilin-1 [4]) [nM]	IC50 (Prostaglandin E synthase) [nM]	IC50 [5] [nM]	IC50 [6] [nM]	Activity [7] [%]	IC50 [8] [nM]	Activity [9] [%]	inhibition at 24 h, 0.5 µM [11] [%]	inhibition (INH) [12]	Activity [13] [%]	EC50 ([15]; read-out: EC50) [nM]	max activation [16]	IC50 (Gamma-secretase) [nM]	EC50 ([15]; cos-7)	Compound	cytotoxicity [10] [%]	viability at 24 h [14] [%]
72	1500	66.3	1300	3100	> 10000	500	21	> 10000	72.2								CCCC/C(=C\c1cc(OCCc2ccc(C(F)(F)F)cc2)ccc1OCc1ccc(C(F)(F)F)cc1)C(=O)O	> 50	
										> 75							C[C@H](NC(=O)[C@@H](O)c1cc(F)cc(F)c1)C(=O)N[C@@H]1C(=O)N(C)c2ccccc2-c2ccccc21		
	630	69	1170	3000	> 10000	200		> 10000	84.2		Not Active	17					CCCC/C(=C\c1cc(OCc2ccc3nc(C(F)(F)F)cc(OC)c3c2)ccc1OCc1ccc(C(F)(F)F)cc1)C(=O)O		> 50
	790	62.4	1000	> 10000	> 10000	300		> 10000	77.3				4640	103%			CCCC/C(=C\c1cc(OCc2cc(C(F)(F)F)cc(C(F)(F)F)c2)ccc1OCc1ccc(C(F)(F)F)cc1)C(=O)O		> 50
	1000	58	1100	2500	> 10000	1700		> 10000	75.3		Not Active		2160	158%			CCCC/C(=C\c1cc(OCC2CCC(C(F)(F)F)CC2)ccc1OCc1ccc(C(F)(F)F)cc1)C(=O)O (stereo not drawn)		> 50
															307000		C[C@@H](C(=O)O)c1ccc(-c2ccccc2)c(F)c1 [TARENFLURBIL]		
	4600	67.4	2100	9200	> 10000	700		> 10000	91.7					inactive		Not Active	CCCC/C(=C\c1cc(OCc2cc3ccccc3s2)ccc1OCc1ccc(C(F)(F)F)cc1)C(=O)O	> 50	
